In ChEMBL document CHEMBL2203269, “Target-Activated Prodrugs (TAPs) for the Autoregulated Inhibition of MMP12” (ACS Med Chem Lett, 2012):

Substrate: CC(C)C[C@H](NC(=O)CN(C(=O)[C@H](CC(C)C)NC(=O)[C@@H]1CCCN1C(=O)OCc1ccccc1)S(=O)(=O)c1ccc(-c2ccccc2)cc1)C(=O)N[C@@H](CCC(=O)O)C(=O)N[C@@H](CCC(=O)O)C(=O)N[C@@H](C)C(N)=O
Assay: Ratio of Kcat to Km for human MMP-12
Method in brief: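 Recombinant human MMP12 was incubated with the peptidic prodrug substrate. Cleavage at the N terminus of the P1 leucine was monitored by HPLC, and kcat/Km was determined from the HPLC data.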

B1: Macrophage metalloelastase (Homo sapiens), P39900 (protein)
chain: MKFLLILLLQATASGALPLNSSTSLEKNNVLFGERYLEKFYGLEINKLPVTKMKYSGNLMKEKIQEMQHFLGLKVTGQLDTSTLEMMHAPRCGVPDVHHFREMPGGPVWRKHYITYRINNYTPDMNREDVDYAIRKAFQVWSNVTPLKFSKINTGMADILVVFARGAHGDFHAFDGKGGILAHAFGPGSGIGGDAHFDEDEFWTTHSGGTNLFLTAVHEIGHSLGLGHSSDPKAVMFPTYKYVDINTFRLSADDIRGIQSLYGDPKENQRLPNPDNSEPALCDPNLSFDAVTTVGNKIFFFKDRFFWLKVSERPKTSVNLISSLWPTLPSGIEAAYEIEARNQVFLFKDDKYWLISNLRPEPNYPKSIHSFGFPNFVKKIDAAVFNPRFYRTYFFVDNQYWRYDERRQMMDPGYPKLITKNFQGIGPKIDAVFYSKNKYYYFFQGSNQFEYDFLLQRITKTLKSNSWFGC
  kcat/Km: 3.7 ×10³ /M.s
